Source: ChEMBL document CHEMBL1129565, “Selective inhibitors of monoamine oxidase. 3. Structure-activity relationship of tricyclics bearing imidazoline, oxadiazole, or tetrazole groups” (J Med Chem, 1996)

Legend:
[1] = molecular target: T1, Amine oxidase [flavin-containing] B (Rattus norvegicus, UniProt P19643); assay: Inhibitory activity against rat brain mitochondrial Monoamine oxidase B at 1 uM
T1 sequence (P19643 whole entry): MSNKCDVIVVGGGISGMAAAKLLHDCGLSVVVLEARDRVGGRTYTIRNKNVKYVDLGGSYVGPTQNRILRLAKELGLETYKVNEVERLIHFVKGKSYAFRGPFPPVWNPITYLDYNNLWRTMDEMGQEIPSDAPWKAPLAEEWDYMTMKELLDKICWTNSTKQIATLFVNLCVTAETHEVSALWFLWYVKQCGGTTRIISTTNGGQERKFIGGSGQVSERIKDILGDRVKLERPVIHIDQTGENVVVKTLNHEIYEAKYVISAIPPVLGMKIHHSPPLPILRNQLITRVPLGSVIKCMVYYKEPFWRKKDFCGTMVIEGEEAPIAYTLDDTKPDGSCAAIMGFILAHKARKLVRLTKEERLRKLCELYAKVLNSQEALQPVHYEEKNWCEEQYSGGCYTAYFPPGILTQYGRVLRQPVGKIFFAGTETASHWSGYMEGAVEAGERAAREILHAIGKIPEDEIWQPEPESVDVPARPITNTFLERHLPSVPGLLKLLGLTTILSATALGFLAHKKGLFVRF
Outline: (§1)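 Rat brain mitochondrial MAO extract preincubated with inhibitor 15 min at 37 °C in 50 mM potassium phosphate pH 7.4. [14C]phenethylamine added at 10 μM final, then 20 min incubation. Pargyline 2 mM blanks. Stopped with HCl, products extracted into ethyl acetate/toluene and counted radiometrically. Triplicates; IC50 from mean % inhibition vs log concentration.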

[2] = molecular target: T2, Amine oxidase [flavin-containing] A (Rattus norvegicus, UniProt P21396); assay: Inhibitory concentration against rat brain mitochondrial Monoamine oxidase A at 1 uM
T2 sequence (P21396 whole entry): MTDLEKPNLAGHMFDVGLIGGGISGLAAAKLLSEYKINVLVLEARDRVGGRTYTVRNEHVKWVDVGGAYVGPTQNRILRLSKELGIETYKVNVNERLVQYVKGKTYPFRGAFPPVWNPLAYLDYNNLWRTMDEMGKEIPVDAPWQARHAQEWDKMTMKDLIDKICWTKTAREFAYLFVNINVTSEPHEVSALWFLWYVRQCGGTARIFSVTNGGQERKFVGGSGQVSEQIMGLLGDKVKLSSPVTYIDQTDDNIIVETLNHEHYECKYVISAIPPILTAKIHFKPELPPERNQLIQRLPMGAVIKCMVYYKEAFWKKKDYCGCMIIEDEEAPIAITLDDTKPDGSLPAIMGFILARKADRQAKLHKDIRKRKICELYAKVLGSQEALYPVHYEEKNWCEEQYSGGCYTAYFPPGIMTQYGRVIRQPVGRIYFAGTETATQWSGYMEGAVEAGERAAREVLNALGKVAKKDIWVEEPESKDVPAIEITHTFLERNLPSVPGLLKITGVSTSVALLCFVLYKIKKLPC
Outline: as §1, with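 “[3H]serotonin” for “[14C]phenethylamine”, “0.2” for “10”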

[3] = molecular target: T2, Amine oxidase [flavin-containing] A; assay: Inhibitory concentration against rat brain mitochondrial monoamine oxidase A
Outline: as §1, with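 “[3H]serotonin” for “[14C]phenethylamine”, “0.2” for “10”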

[4] = molecular target: T2, Amine oxidase [flavin-containing] A; assay: Inhibition of the enzyme Monoamine oxidase A which was not completely reverserved after 24 hr of dialysis
Outline: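 Reversibility: MAO extract preincubated with or without inhibitor 15 min at 37 °C, in duplicate, then dialysed 24 h at 4 °C with shaking against 0.1 M potassium phosphate pH 7.4, 5% sucrose, 1 mM dithiothreitol, buffer changed ca. 3 and 19 h. Undialysed portions held at 4 °C; both assayed together for MAO activity.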

[5] = molecular target: T2, Amine oxidase [flavin-containing] A; assay: Inhibitory concentration against rat brain mitochondrial Monoamine oxidase A at <1 uM
Outline: as §1, with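 “[3H]serotonin” for “[14C]phenethylamine”, “0.2” for “10”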

[6] = molecular target: T1, Amine oxidase [flavin-containing] B; assay: Inhibitory activity against rat brain mitochondrial Monoamine oxidase B at < 1 uM; outline: as §1
[7] = molecular target: T2, Amine oxidase [flavin-containing] A; assay: Inhibitory concentration against rat brain mitochondrial Monoamine oxidase A at 10 uM
Outline: as §1, with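 “[3H]serotonin” for “[14C]phenethylamine”, “0.2” for “10”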

[8] = molecular target: T1, Amine oxidase [flavin-containing] B; assay: Inhibitory activity against rat brain mitochondrial Monoamine oxidase B at 10 uM; outline: as §1
[9] = molecular target: T1, Amine oxidase [flavin-containing] B; assay: Inhibitory activity against rat brain mitochondrial Monoamine oxidase B; outline: as §1
[10] = molecular target: T2, Amine oxidase [flavin-containing] A; assay: Inhibitory concentration against rat brain mitochondrial Monoamine oxidase A at 0.1 uM
Outline: as §1, with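 “[3H]serotonin” for “[14C]phenethylamine”, “0.2” for “10”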

[11] = molecular target: T1, Amine oxidase [flavin-containing] B; assay: Inhibitory activity against rat brain mitochondrial Monoamine oxidase B at 0.1 uM; outline: as §1
[12] = molecular target: T2, Amine oxidase [flavin-containing] A; assay: Inhibition of the enzyme Monoamine oxidase A which was not completely reverserved after 24 hr of dialysis after po administration to rat (brain); type: organism-based; details: in vivo
[13] = molecular target: T1, Amine oxidase [flavin-containing] B; assay: Inhibitory activity against rat brain mitochondrial Monoamine oxidase B;NS=not significant at 0.1 uM; outline: as §1
[14] = molecular target: T2, Amine oxidase [flavin-containing] A; assay: Ex vivo value for inhibition of MAO A of rats sacrificed 2 hr after po administration; type: organism-based
Outline: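 Rats dosed orally, killed 2 h later; brain MAO A inhibition then measured ex vivo.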

[15] = molecular target: T2, Amine oxidase [flavin-containing] A; assay: Inhibition of the enzyme MAO A which was not completely reverserved after 24 hr of dialysis after po administration to rat (brain); type: organism-based; details: in vivo
[16] = molecular target: T1, Amine oxidase [flavin-containing] B; assay: Inhibitory activity against rat brain mitochondrial Monoamine oxidase B at 0.3 uM; outline: as §1

Row | SMILES | inhibition at 1 µM [1] [%] | IC50 [3] [nM] | Reversible [4] [%] | other results
1 | CCOc1ccc2oc3cc(-c4nnn(CC)n4)ccc3c(=O)c2c1 | – | – | – | Inhibition [5]: 6%; Inhibition [6]: 32%
2 | CC1CN=C(c2ccc3c(c2)S(=O)(=O)c2ccccc2C3=O)N1 (stereo unspecified) | – | – | – | inhibition at 10 µM [7]: 36%; inhibition at 10 µM [8]: 49%
3 | O=C1c2cc(N3CCOCC3)ccc2S(=O)(=O)c2cc(C3=NCCN3)ccc21 | 4 | 10 | – | –
4 | COc1ccc2c(c1)C(=O)c1ccc(-c3nnc(C)o3)cc1S2(=O)=O | – | 1 | 14 | IC50 [9]: 100 nM
5 | O=C1c2cc(C3=NCCN3)ccc2S(=O)(=O)c2cc(C3=NCCN3)ccc21 | 3 | – | – | inhibition at 1 µM [2]: 46%
6 | Cn1nnc(-c2ccc3c(c2)S(=O)(=O)c2ccccc2C3=O)n1 | 10 | 10 | 100 | –
7 | Cc1nc(-c2ccc3c(c2)Sc2ccccc2O3)no1 | 14 | 200 | – | –
8 | CCCOc1ccc2c(c1)C(=O)c1ccc(C3=NCCN3C(C)=O)cc1S2(=O)=O | – | – | – | inhibition at 0.1 µM [10]: 16%; inhibition at 0.1 µM [11]: 20%
9 | COc1nnc(-c2ccc3c(c2)S(=O)(=O)c2ccccc2C3=O)o1 | 14 | 80 | – | –
10 | c1ccc(Cn2c3ccccc3c3cc(C4=NCCN4)ccc32)cc1 | – | – | – | inhibition at 10 µM [7]: 20%; inhibition at 10 µM [8]: 61%
11 | CCn1nnc(-c2ccc3c(=O)c4cc(O)ccc4oc3c2)n1 | – | 2000 | – | IC50 [9]: 100 nM
12 | Cc1nc(-c2ccc3c(c2)S(=O)(=O)c2ccccc2O3)no1 | 17 | – | – | inhibition at 1 µM [2]: 98%
13 | CC(C)c1ccc2c(c1)C(=O)c1ccc(-c3nnn(C)n3)cc1S2(=O)=O | – | 5 | 0 | inhibition at 0.1 µM [11]: -30%
14 | CCc1nnc(-c2ccc3c(c2)S(=O)(=O)c2ccccc2C3=O)o1 | 23 | 500 | – | –
15 | O=C1c2ccccc2S(=O)(=O)c2cc(-c3nn[nH]n3)ccc21 [DOXANTRAZOLE] | – | – | – | inhibition at 10 µM [7]: 9%; inhibition at 10 µM [8]: 1%

Second part, led by results:

Row | inhibition at 1 µM [1] [%] | IC50 [3] [nM] | Reversible [4] [%] | SMILES | other results
16 | 12 | – | – | O=S1(=O)c2ccccc2Nc2cc(C3=NCCN3)ccc21 | inhibition at 1 µM [2]: 23%
17 | – | 23 | 8 | CNc1ccc2c(c1)C(=O)c1ccc(C3=NCCN3)cc1S2(=O)=O | –
18 | 12 | 7 | 4 | CCOc1ccc2c(c1)C(=O)c1ccc(C3=NCCN3)cc1S2(=O)=O | –
19 | – | 20 | 26 | Cc1ccc2c(c1)C(=O)c1ccc(C3=NCCN3)cc1S2(=O)=O | inhibition at 10 µM [8]: 0%
20 | – | 40 | – | CCN(C)c1ccc2c(c1)C(=O)c1ccc(C3=NCCN3)cc1S2(=O)=O | Reversible [12]: 20%; IC50 [13]: Not Active
21 | – | 40 | 16 | O=S1(=O)c2ccccc2Oc2ccc(C3=NCCN3)cc21 | Inhibition [6]: 59%
22 | 12 | 9 | 5 | C=CCNc1ccc2c(c1)C(=O)c1ccc(C3=NCCN3)cc1S2(=O)=O | –
23 | 11 | – | – | c1ccc2c(c1)Cc1cc(C3=NCCN3)ccc1-2 | inhibition at 1 µM [2]: 59%
24 | 12 | 200 | 62 | O=C1c2cc(F)ccc2S(=O)(=O)c2cc(C3=NCCN3)ccc21 | –
25 | – | 50 | 40 | CC(C)c1ccc2c(c1)C(=O)c1ccc(C3=NCCN3)cc1S2(=O)=O | inhibition at 0.1 µM [11]: 0%
26 | – | 300 | – | O=C1c2ccccc2S(=O)(=O)c2cc(C3=NCCN3)ccc21 | Ki [14]: 80 nM; Reversible [15]: 100%; inhibition at 0.3 µM [16]: 3%
27 | -6 | – | – | O=C1c2ccccc2S(=O)(=O)c2c1cccc2C1=NCCN1 | inhibition at 1 µM [2]: -5%
